Reference: ChEMBL document CHEMBL3994624, “Antimalarial Pyrido[1,2-a]benzimidazoles: Lead Optimization, Parasite Life Cycle Stage Profile, Mechanistic Evaluation, Killing Kinetics, and in Vivo Oral Efficacy in a Mouse Model” (J Med Chem, 2017)

What was measured:
Plasmodium falciparum [1] = experiment: Anti-plasmodial activity against multidrug resistant Plasmodium falciparum K1 by [3H]-hypoxanthine incorporation assay; format: functional
Method in brief: (§1)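 P. falciparum asexual blood-stage growth inhibition by [3H]hypoxanthine incorporation; chloroquine and artesunate run as reference drugs in every experiment; IC50 given as mean of ≥2 independent experiments.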

CHO = experiment: Cytotoxicity against CHO cells after by MTT assay; format: cell-based; settings: Cricetulus griseus
Plasmodium falciparum [2] = experiment: Anti-plasmodial activity against chloroquine-sensitive Plasmodium falciparum NF54 by [3H]-hypoxanthine incorporation assay; format: functional; method in brief: as §1
[3] = Selectivity index, ratio of IC50 for CHO cells to IC50 for chloroquine-sensitive Plasmodium falciparum NF54; format: toxicity; settings: hamster, read-out: Ratio IC50
Method in brief: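 Selectivity index = IC50 CHO / IC50 PfNF54.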

| IC50 (Plasmodium falciparum [2]) [µM] | Structure (SMILES) | IC50 (Plasmodium falciparum [1]) [µM] | IC50 (CHO) [µM] | selectivity ratio [3] |
| --- | --- | --- | --- | --- |
| 0.38 | CCNCCNc1cc(-c2ccc(C(F)(F)F)cc2)c(C#N)c2nc3cc(Br)ccc3n12 |  | 1.8 | 5 |
| > 10 | CS(=O)(=O)N1CCN(CCNc2cc(-c3ccc(C(F)(F)F)cc3)c(C#N)c3nc4ccccc4n23)CC1 |  |  |  |
| > 10 | N#Cc1c(-c2ccc(C(F)(F)F)cc2)cc(N2CCC(=O)CC2)n2c1nc1ccccc12 |  |  |  |
| 0.07 | CCNCCNc1cc(-c2ccc(C(F)(F)F)cc2)c(C#N)c2nc3ccc(Br)cc3n12 |  | 4.44 | 63 |
| 4.96 | CC(C)(O)C1CCC(Nc2cc(-c3ccc(C(F)(F)F)cc3)c(C#N)c3nc4ccccc4n23)CC1 (configuration not stated) |  |  |  |
| > 24 | N#Cc1c(-c2ccc(C(F)(F)F)cc2)cc(N2CCC(O)CC2)n2c1nc1ccccc12 |  |  |  |
| > 10 | N#Cc1c(-c2ccc(C(F)(F)F)cc2)cc(NCC2CCS(=O)(=O)CC2)n2c1nc1ccccc12 |  |  |  |
| 5.02 | CS(=O)(=O)N1CCC(Nc2cc(-c3ccc(C(F)(F)F)cc3)c(C#N)c3nc4ccccc4n23)CC1 |  |  |  |
| 6.45 | CC1(O)CCC(Nc2cc(-c3ccc(C(F)(F)F)cc3)c(C#N)c3nc4ccccc4n23)CC1 (configuration not stated) |  |  |  |
| 0.26 | N#Cc1c(-c2ccc(C(F)(F)F)cc2)cc(NC2CCNCC2)n2c1nc1cc(Cl)cc(Cl)c12 |  | 5.9 | 22.3 |
| 4.42 | CC(=O)N1CCC(Nc2cc(-c3ccc(C(F)(F)F)cc3)c(C#N)c3nc4ccccc4n23)CC1 |  |  |  |
| 3.9 | CCNCCNc1cc(-c2ccc(SC)cc2)c(C#N)c2nc3ccccc3n12 |  |  |  |
| 7.81 | N#Cc1c(-c2ccc(C(F)(F)F)cc2)cc(NC2CCS(=O)(=O)CC2)n2c1nc1ccccc12 |  |  |  |
| 2.93 | CCNCCNc1cc(C(F)(F)F)c(C#N)c2nc3ccccc3n12 |  |  |  |
| 21.3 | N#Cc1c(-c2ccc(C(F)(F)F)cc2)cc(N2CC(O)C2)n2c1nc1ccccc12 |  |  |  |
| 16.4 | CC(=O)NCCNc1cc(-c2ccc(C(F)(F)F)cc2)c(C#N)c2nc3ccccc3n12 |  |  |  |
|  | CC[C@H]1CN2CCc3cc(OC)c(OC)cc3[C@@H]2C[C@@H]1C[C@H]1NCCc2cc(OC)c(OC)cc21 [EMETINE] |  | 0.095 |  |
| > 10 | N#Cc1c(-c2ccc(C(F)(F)F)cc2)cc(NC2CCC(O)CC2)n2c1nc1ccccc12 (configuration not stated) |  |  |  |
| 8.48 | N#Cc1c(-c2ccc(C(F)(F)F)cc2)cc(N2CCC(O)C2)n2c1nc1ccccc12 (configuration not stated) |  |  |  |
| 1.38 | CNC1CCCN(c2cc(-c3ccc(C(F)(F)F)cc3)c(C#N)c3nc4ccccc4n23)C1 (configuration not stated) |  |  |  |
| > 10 | N#Cc1c(-c2ccc(C(F)(F)F)cc2)cc(NCC2CCOCC2)n2c1nc1ccccc12 |  |  |  |
| 5.99 | N#Cc1c(-c2ccc(C(F)(F)F)cc2)cc(NCCN2CCCC2=O)n2c1nc1ccccc12 |  |  |  |
| 1.14 | CNC1CCN(c2cc(-c3ccc(C(F)(F)F)cc3)c(C#N)c3nc4ccccc4n23)C1 (configuration not stated) |  |  |  |
| 3.81 | CCNCCNc1cc(-c2ccc([S+](C)[O-])cc2)c(C#N)c2nc3ccccc3n12 (configuration not stated) |  |  |  |
| 9.1 | CS(=O)(=O)NCCNc1cc(-c2ccc(C(F)(F)F)cc2)c(C#N)c2nc3ccccc3n12 |  |  |  |
| 4.13 | CCN(CC)CCCC(C)Nc1cc(C(F)(F)F)c(C#N)c2nc3ccccc3n12 (configuration not stated) |  |  |  |

| Structure (SMILES) | IC50 (Plasmodium falciparum [2]) [µM] | IC50 (Plasmodium falciparum [1]) [µM] | IC50 (CHO) [µM] | selectivity ratio [3] |
| --- | --- | --- | --- | --- |
| CN1CCC(Nc2cc(-c3ccc(C(F)(F)F)cc3)c(C#N)c3nc4cc(Cl)c(Cl)cc4n23)CC1 | 0.05 | 0.19 | 4.19 | 6.1 |
| CCNCCNc1cc(-c2ccccc2F)c(C#N)c2nc3ccccc3n12 | 0.89 | 1 | 24.4 | 27 |
| CN1CCN(c2cc(-c3ccc(C(F)(F)F)cc3)c(C#N)c3nc4ccccc4n23)CC1 | 7.26 | 0.46 |  |  |
| CN1CCC(Oc2cc(-c3ccc(C(F)(F)F)cc3)c(C#N)c3nc4ccccc4n23)CC1 | 0.7 | 0.96 | 4.07 | 6 |
| CCNCCNc1cc(-c2ccc(C(F)(F)F)cc2)c(C#N)c2nc3cnccc3n12 | 0.27 | 0.84 | 3.14 | 6 |
| N#Cc1c(-c2ccc(C(F)(F)F)cc2)cc(N2CCNCC2)n2c1nc1ccccc12 | 3 | 0.44 |  |  |
